One assay is filed under the species Canis familiaris. As to the kind of experiment: In vitro inhibition of U 46619 induced contraction of dog saphenous vein. It counts as functional. To be noted: Canis lupus familiaris, read-out: pA2 (converted). A digest of the protocol:
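Dog saphenous vein rings 2-3 mm in modified Krebs buffer with 1.0 μM indomethacin, 95% O2/5% CO2, 37 °C, 2.0 g preload, isometric tension.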

The species entered for assay [1] is Homo sapiens. Nature of the assay: In vitro inhibition of U 46619 induced aggregation of human PRP. It counts as functional, organism-based.
The species entered for assay [2] is Homo sapiens. As to the kind of experiment: In vitro inhibition of U 46619 induced aggregation of washed human platelets. It counts as functional.
Assay [3] has as its target T1, Thromboxane-A synthase (Homo sapiens, UniProt P24557).
T1 sequence (P24557 whole entry): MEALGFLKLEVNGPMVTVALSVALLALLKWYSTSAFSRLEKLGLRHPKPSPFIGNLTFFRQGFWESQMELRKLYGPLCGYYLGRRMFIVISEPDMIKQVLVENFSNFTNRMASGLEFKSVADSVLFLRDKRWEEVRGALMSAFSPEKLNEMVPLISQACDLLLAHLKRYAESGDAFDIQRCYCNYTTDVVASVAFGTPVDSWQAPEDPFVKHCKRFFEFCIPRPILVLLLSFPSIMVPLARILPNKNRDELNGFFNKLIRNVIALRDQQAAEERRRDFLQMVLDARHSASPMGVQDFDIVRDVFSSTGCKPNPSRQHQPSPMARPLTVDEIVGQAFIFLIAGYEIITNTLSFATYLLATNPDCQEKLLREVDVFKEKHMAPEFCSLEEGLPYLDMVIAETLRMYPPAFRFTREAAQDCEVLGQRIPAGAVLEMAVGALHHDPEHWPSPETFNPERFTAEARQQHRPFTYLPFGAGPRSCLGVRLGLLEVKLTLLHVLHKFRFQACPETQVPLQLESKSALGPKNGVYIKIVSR
Nature of the assay: In vitro inhibition of thromboxane synthase using [14C]arachidonic acid. A digest of the protocol: (§1)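 Human platelet microsomal preparation incubated with [14C]arachidonic acid; thromboxane synthase activity read as TxB2 formation; IC50 determined.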

The target of assay [4] is T1, Thromboxane-A synthase. Nature of the assay: In vitro inhibition of Thromboxane synthase using [14C]arachidonic acid […]. A digest of the protocol:
as §1

pIC50: −log10 of the molar value.

Take `O=C(O)CC/C=C\C[C@@]1(c2cccnc2)C2CCC(C2)[C@H]1CNS(=O)(=O)c1ccc(Cl)cc1` (some centres not stated): in the assay listed under Canis familiaris, the Kb is 3.24 nM. The pIC50 in the assay listed under Homo sapiens [1] is 4.96; in the assay filed under Homo sapiens [2] it was 7.52; on Thromboxane-A synthase [3], 6.47.

Turning to `O=C(O)CCCCO/N=C(/c1cccnc1)c1cccc(C(F)(F)F)c1` [RIDOGREL], in the assay filed under Canis familiaris, the Kb was 447 nM. In addition, the pIC50 was 5.55 in the assay listed under Homo sapiens [1], 5.89 in the assay filed under Homo sapiens [2] and 8.52 on Thromboxane-A synthase [4].

With `O=C(O)CCCCCC[C@H]1C2CCC(C2)[C@H]1c1cccnc1` (some centres not stated), the pIC50 was 4.89 in the assay filed under Homo sapiens [2] and 8.15 at Thromboxane-A synthase [3].

`O=C(O)CCCCCC[C@@H]1C2CCC(C2)[C@@H]1c1cccnc1` (some centres not stated): the pIC50 was 5.14 in the assay listed under Homo sapiens [2] and 7.27 against Thromboxane-A synthase [3].

With `O=C(O)CCCC/C=C\C[C@@H]1C2CCC(C2)C1c1cccnc1` (some centres not stated), the pIC50 on Thromboxane-A synthase [4] was 6.78.

In the case of `O=C(O)CCCCCC[C@@H]1C2CCC(C2)C1c1cccnc1` (some centres not stated), the negative-log IC50 (pIC50) in the assay listed under Homo sapiens [2] is 5.01; against Thromboxane-A synthase [3] it was 6.90.

For the compound `O=C(O)CCC/C=C\C[C@@H]1C2CCC(C2)[C@@]1(CCCCCc1ccccc1)c1cccnc1` (some centres not stated), the pIC50 is 5.82 in the assay filed under Homo sapiens [2] and 6.10 on Thromboxane-A synthase [3].

These data come from ChEMBL document CHEMBL1125883, “Thromboxane receptor antagonism combined with thromboxane synthase inhibition. 1. (+/-)-(3-pyridinylbicycloheptyl)alkanoic acids” (J Med Chem, 1991).
